Assay results published in ChEMBL document CHEMBL4428079, “Modulation of Backbone Flexibility for Effective Dissociation of Antibacterial and Hemolytic Activity in Cyclic Peptides” (ACS Med Chem Lett, 2016).
Converted amounts (≈) assume the structure as drawn. The source made the active and inactive calls. The calls are words filed in the database; no cut-off is given here. Bridge positions count the residues as written; N and C are the ends. Square brackets hold non-standard residues; d marks the D form. Peptide text beside a SMILES is read from it. Bip = N[C@@H](Cc1ccc(-c2ccccc2)cc1)C(=O)O; 2Nal = N[C@@H](Cc1ccc2ccccc2c1)C(=O)O; Dab = NCC[C@H](N)C(=O)O; AEEA = NCCOCCOCC(=O)O; Aoc = NCCCCCCCC(=O)O; Ahx = NCCCCCC(=O)O; AEA = NCCOCC(=O)O; GABA = NCCCC(=O)O

How the values were obtained:
Acinetobacter baumannii = experiment: Antimicrobial activity against multiple drug resistant-Acinetobacter baumannii ATCC BAA-1605 after 18 hrs by tube microdilution method; format: functional; conditions: ATCC BAA-1605, 18 h
Staphylococcus aureus [1] = experiment: Antimicrobial activity against methicillin-resistant Staphylococcus aureus ATCC 33591 after 18 hrs by tube microdilution method; format: functional; conditions: ATCC 33591, 18 h
Erythrocyte = experiment: Hemolytic activity in human RBC after 1 hr by microplate reader method; format: ADME, cell-based
Klebsiella pneumoniae = experiment: Antimicrobial activity against multiple drug resistant-Klebsiella pneumoniae ATCC 700603 after 18 hrs by tube microdilution method; format: functional; conditions: Klebsiella pneumoniae, 700603, 18 h
Escherichia coli = experiment: Antimicrobial activity against Escherichia coli ATCC 25922 after 18 hrs by tube microdilution method; format: functional; conditions: ATCC 25922, 18 h
Pseudomonas aeruginosa = experiment: Antimicrobial activity against Pseudomonas aeruginosa ATCC 27853 after 18 hrs by tube microdilution method; format: functional; conditions: ATCC 27853, 18 h
Enterococcus faecium = experiment: Antimicrobial activity against vancomycin-resistant Enterococcus faecium ATCC 700221 after 18 hrs by tube microdilution method; format: functional; conditions: ATCC 700221, 18 h
Lipid bilayer [2] = experiment: Binding affinity to DOPE/DOPG large unilamellar vesicles in 3:1 ratio assessed as exciton split measured at 225 nanometer in NaHCO3 buffer
Staphylococcus aureus [3] = experiment: Bactericidal activity against Staphylococcus aureus ATCC 29213 assessed as reduction in bacterial burden at 32 uM after 24 hrs by time kill kinetic study; format: functional, organism-based
In short: (§1)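 Time-course kill assay against S. aureus ATCC 29213 with peptide at 32 μM. Viable cell count was followed over time as colony counts, with a final sampling at 24 h.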

Staphylococcus aureus [4] = experiment: Bactericidal activity against Staphylococcus aureus ATCC 29213 assessed as reduction in bacterial burden at 32 uM measured up to 3.5 hrs by time kill kinetic study; format: functional; in short: as §1
Lipid bilayer [5] = experiment: Membrane permeabilization in DOPC/POPG large unilamellar vesicles in 3:1 ratio assessed as sulforhodamine B release at 16 to 64 uM by fluorescence assay
In short: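 Sulforhodamine B was entrapped at self-quenching concentration in LUVs of DOPC/POPG at 3:1. PE lipids were excluded, and palmitoyl replaced one oleyl chain for vesicle stability. Peptide was added at 16, 32 or 64 μM, and marker release was followed over time as fluorescence recovery on dye release and dilution.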

Staphylococcus aureus [6] = experiment: Bactericidal activity against Staphylococcus aureus ATCC 29213 assessed as reduction in bacterial burden at 32 uM measured up to 30 mins by time kill kinetic study; format: functional; in short: as §1

Row | Structure (SMILES) | MIC (Acinetobacter baumannii) [µM] | MIC (Staphylococcus aureus [1]) [µM] | EC50 (Erythrocyte) [µM] | MIC (Klebsiella pneumoniae) [µM] | MIC (Escherichia coli) [µM] | MIC (Pseudomonas aeruginosa) [µM] | MIC (Enterococcus faecium) [µM] | Activity (Lipid bilayer [2]) | Activity (Staphylococcus aureus [3]) | LCK (Staphylococcus aureus [4]) | Activity (Lipid bilayer [5]) | LCK (Staphylococcus aureus [6])
1 | NCCCC[C@@H]1NC(=O)[C@H](CCCCN)NC(=O)[C@H](Cc2ccc3ccccc3c2)NC(=O)[C@H](CCCCN)NC(=O)[C@@H](CC(N)=O)NC(=O)[C@H](CCCCN)NC(=O)[C@H](Cc2ccc3ccccc3c2)NC(=O)CCCCCCCCCNC(=O)[C@H](Cc2ccc(-c3ccccc3)cc2)NC1=O | 16 (≈ 22.6 µg/mL) | 16 (≈ 22.6 µg/mL) | 5 | > 64 | 16 (≈ 22.6 µg/mL) | > 64 | 8 (≈ 11.3 µg/mL) |  |  |  |  | 
2 | NCCCC[C@@H]1NC(=O)[C@H](Cc2ccc3ccccc3c2)NC(=O)CCCCCCCCCNC(=O)[C@H](Cc2ccc(-c3ccccc3)cc2)NC(=O)[C@H](CCCCN)NC(=O)[C@H](CCCCN)NC(=O)[C@H](Cc2ccc3ccccc3c2)NC(=O)[C@H](CCCCN)NC(=O)[C@H](CC(N)=O)NC1=O |  |  |  |  |  |  |  | Active |  |  |  | 
3 | NCCCC[C@@H]1NC(=O)[C@H](CCCCN)NC(=O)[C@H](Cc2ccc3ccccc3c2)NC(=O)[C@H](CCCCN)NC(=O)[C@H](CC(N)=O)NC(=O)[C@H](CCCCN)NC(=O)[C@H](Cc2ccc3ccccc3c2)NC(=O)[C@@H](N)CCCCNC(=O)[C@H](Cc2ccc(-c3ccccc3)cc2)NC1=O (H-K[2Nal]KNK[2Nal]KK[Bip]; lactam 1-C) | > 64 | 16 (≈ 22 µg/mL) | > 300 | 64 (≈ 87.9 µg/mL) | 32 (≈ 43.9 µg/mL) | 16 (≈ 22 µg/mL) | 2 (≈ 2.75 µg/mL) | Active |  |  |  | 
4 | NCCCC[C@@H]1NC(=O)[C@H](CCCCN)NC(=O)[C@H](Cc2ccc3ccccc3c2)NC(=O)[C@H](CCCCN)NC(=O)[C@H](CC(N)=O)NC(=O)[C@H](CCCCN)NC(=O)[C@H](Cc2ccc3ccccc3c2)NC(=O)[C@@H](N)CCNC(=O)[C@H](Cc2ccc(-c3ccccc3)cc2)NC1=O (H-[Dab][2Nal]KNK[2Nal]KK[Bip]; lactam 1-C) | > 64 | 16 (≈ 21.5 µg/mL) | > 300 | 64 (≈ 86.1 µg/mL) | 64 (≈ 86.1 µg/mL) | 32 (≈ 43 µg/mL) | 2 (≈ 2.69 µg/mL) | Active | Active | 3 |  | 
5 | NCCCC[C@@H]1NC(=O)[C@H](Cc2ccc3ccccc3c2)NC(=O)COCCOCCNC(=O)[C@H](Cc2ccc(-c3ccccc3)cc2)NC(=O)[C@H](CCCCN)NC(=O)[C@H](CCCCN)NC(=O)[C@H](Cc2ccc3ccccc3c2)NC(=O)[C@H](CCCCN)NC(=O)[C@H](CC(N)=O)NC1=O (cyclo(K[2Nal]KK[Bip][AEEA][2Nal]KN)) | 16 (≈ 22.2 µg/mL) | 16 (≈ 22.2 µg/mL) | > 300 | 64 (≈ 88.9 µg/mL) | 64 (≈ 88.9 µg/mL) | 32 (≈ 44.5 µg/mL) | 2 (≈ 2.78 µg/mL) | inactive |  |  | Active | 
6 | NCCCC[C@@H]1NC(=O)[C@H](Cc2ccc3ccccc3c2)NC(=O)CNC(=O)[C@H](Cc2ccc(-c3ccccc3)cc2)NC(=O)[C@H](CCCCN)NC(=O)[C@H](CCCCN)NC(=O)[C@H](Cc2ccc3ccccc3c2)NC(=O)[C@H](CCCCN)NC(=O)[C@H](CC(N)=O)NC1=O (cyclo([2Nal]KK[Bip]G[2Nal]KNK)) | 32 (≈ 41.7 µg/mL) | 8 (≈ 10.4 µg/mL) | 45 | 32 (≈ 41.7 µg/mL) | 32 (≈ 41.7 µg/mL) | 32 (≈ 41.7 µg/mL) | 4 (≈ 5.21 µg/mL) | Active | Active |  | Active | 
7 | NCCCC[C@@H]1NC(=O)[C@H](Cc2ccc3ccccc3c2)NC(=O)COCCNC(=O)[C@H](Cc2ccc(-c3ccccc3)cc2)NC(=O)[C@H](CCCCN)NC(=O)[C@H](CCCCN)NC(=O)[C@H](Cc2ccc3ccccc3c2)NC(=O)[C@H](CCCCN)NC(=O)[C@H](CC(N)=O)NC1=O (cyclo([2Nal]KK[Bip][AEA][2Nal]KNK)) | 32 (≈ 43.1 µg/mL) | 16 (≈ 21.5 µg/mL) | > 300 | 64 (≈ 86.1 µg/mL) | 32 (≈ 43.1 µg/mL) | 32 (≈ 43.1 µg/mL) | 4 (≈ 5.38 µg/mL) | Active |  |  |  | 
8 | NCCCC[C@@H]1NC(=O)[C@H](Cc2ccc3ccccc3c2)NC(=O)CCCCCNC(=O)[C@H](Cc2ccc(-c3ccccc3)cc2)NC(=O)[C@H](CCCCN)NC(=O)[C@H](CCCCN)NC(=O)[C@H](Cc2ccc3ccccc3c2)NC(=O)[C@H](CCCCN)NC(=O)[C@H](CC(N)=O)NC1=O (cyclo([2Nal]KK[Bip][Ahx][2Nal]KNK)) | 8 (≈ 10.9 µg/mL) | 8 (≈ 10.9 µg/mL) | 18 | 8 (≈ 10.9 µg/mL) | 16 (≈ 21.7 µg/mL) | 16 (≈ 21.7 µg/mL) | 2 (≈ 2.72 µg/mL) | Active |  |  |  | 
9 | NCCCC[C@@H]1NC(=O)[C@H](Cc2ccc3ccccc3c2)NC(=O)CCCCCCCNC(=O)[C@H](Cc2ccc(-c3ccccc3)cc2)NC(=O)[C@H](CCCCN)NC(=O)[C@H](CCCCN)NC(=O)[C@H](Cc2ccc3ccccc3c2)NC(=O)[C@H](CCCCN)NC(=O)[C@H](CC(N)=O)NC1=O (cyclo([2Nal]KK[Bip][Aoc][2Nal]KNK)) | 16 (≈ 22.2 µg/mL) | 4 (≈ 5.54 µg/mL) | 12 | 16 (≈ 22.2 µg/mL) | 16 (≈ 22.2 µg/mL) | 16 (≈ 22.2 µg/mL) | 2 (≈ 2.77 µg/mL) | Active |  |  | Active | 
10 | NCCCC[C@@H]1NC(=O)[C@H](Cc2ccc3ccccc3c2)NC(=O)CCCNC(=O)[C@H](Cc2ccc(-c3ccccc3)cc2)NC(=O)[C@H](CCCCN)NC(=O)[C@H](CCCCN)NC(=O)[C@H](Cc2ccc3ccccc3c2)NC(=O)[C@H](CCCCN)NC(=O)[C@H](CC(N)=O)NC1=O (cyclo([2Nal]KK[Bip][GABA][2Nal]KNK)) | 32 (≈ 42.5 µg/mL) | 16 (≈ 21.3 µg/mL) | 155 | 32 (≈ 42.5 µg/mL) | 32 (≈ 42.5 µg/mL) | 32 (≈ 42.5 µg/mL) | 4 (≈ 5.32 µg/mL) | Active | Active |  |  | 3
